Active and inactive are the calls of the source.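 The calls were made as follows: active = target-selective compounds that prevent over 30% of T7 phage killing of the bacteria in the dose series; inactive = the rest.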
test: K1 capsule specificity via T7 phage lysis, dose response, selectivity assay for bacterial capsule biogenesis inhibitors, EV36 strain, set 4 (AID 504767); conditions: E. coli EV36 T7 phage lysis; series mostly up to 100 µM
Summary of the method: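 Material: Escherichia coli EV36, a K1:K-12 hybrid strain / Also added: T7 bacteriophage / Measured by: OD600 absorbance / Buffer or medium: LB broth, overnight culture diluted 1:100 / Repeats: four replicate wells per concentration / Schedule: 1.5 h compound at 37 °C, read 3 h post-infection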

outcome, inactive:
O=C(Nc1nc2c(F)cc(F)cc2s1)c1ccncc1
O=C(Nc1nc2ccc(F)cc2s1)c1ccccn1
O=C(Nc1nc2ccccc2s1)c1cccnc1
O=C(Nc1nc2c(F)cc(F)cc2s1)c1ccccc1
O=C(Nc1nc2ccccc2s1)c1ccncc1
O=C(Nc1nc2c(F)cc(F)cc2s1)c1cccnc1
Cc1cc(C)c2nc(NC(=O)c3ccccn3)sc2c1
O=C(Nc1nc2c(F)cccc2s1)c1ccccn1
O=C(Nc1nc2c(Cl)cc(Cl)cc2s1)c1ccccn1

Source: PubChem BioAssay AID504767 (Southern Research Specialized Biocontainment Screening …, 2011)
